The values below come from ChEMBL document CHEMBL4706680, “Small-Molecule HSP27 Inhibitor Abolishes Androgen Receptors in Glioblastoma” (J Med Chem, 2021).

Each structure is given as a SMILES string. The source made the active and inactive calls. No cut-off for these calls is given here.

One data set relates to T98G. The data set is described as follows: Antiproliferative activity against human T98G cells overexpressing AR assessed as reduction in cell viability incubated for 48 hrs by MTT assay. In kind it is functional, cell-based. Put shortly:
(§1)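 MTT assay; 3000 cells/well in RPMI 1640 or DMEM with 10% FBS, seeded 24 h, then exposed 48 h to a range of concentrations in DMSO (final ≤0.1%); vehicle controls. MTT 1 mg/mL for 2 h at 37 °C, dye dissolved in DMSO, absorbance 570 nm; eight replicates; IC50 by nonlinear regression.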
In general terms: Formazan colour is commonly taken as a measure of viable cells.

The next data set deals with U-251. The data set is described as follows: Antiproliferative activity against human U-251 cells assessed as reduction in cell viability incubated for 48 hrs by MTT assay. In kind it is functional, cell-based. Conditions: U-251, 48 h. Put shortly:
as §1

The next data set has as its system U-87 MG. The data set is described as follows: Antiproliferative activity against human U87 cells assessed as reduction in cell viability incubated for 48 hrs by MTT assay. In kind it is functional, cell-based, U-87MG ATCC. Put shortly:
as §1

The nature of data set [1]: Toxicity in CD1 mouse assessed as acute pain at 80 mg/kg/day, ip administered thrice weekly and measured at day 10. In kind it is organism-based. The settings on record: in vivo, 72 h, time 3 day. The method in brief: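 Male CD-1 mice, four per group, given 80 mg/kg in PBS IP three times weekly; vehicle DMSO. Mice were euthanized when toxicity signs appeared, otherwise at day 10. Body weight was recorded at first and last dosing days. Non-fasted cardiac blood was taken after euthanasia for an automated hematology analyzer.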

The target of data set [2] is Heat shock protein beta-1 (Homo sapiens) (UniProt P04792). Briefly: Inhibition of HSP27 (unknown origin) chaperone activity assessed as increase in DTT-induced insulin aggregation at 10 uM incubated for 5 mins in absence of alpha-crystallin followed by addition of DTT and measured for 2 hrs for every 3 mins by microplate reader analysis. The settings on record: time 125.0 min. The method in brief:
(§2)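 Insulin aggregation assay in PBS at 10 μM, 0.1% DMSO. Insulin stock 1 mg/mL with or without α-crystallin stock 5 mg/mL was preincubated 5 min at 37 °C. Aggregation was started with DTT (1 M stock). A400 was read every 3 min for 2 h; three independent experiments, each in triplicate.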

For data set [3] the target is unchanged. Briefly: Inhibition of HSP27 (unknown origin) chaperone activity assessed as increase in DTT-induced insulin aggregation at 10 uM incubated for 5 mins in presence of alpha-crystallin followed by addition of DTT and measured for 2 hrs for every 3 mins by microplate reader analysis. Conditions: time 125.0 min. Put shortly:
as §2

Data set [4] has the same target. Briefly: Inhibition of HSP27 in human U87 cells assessed as reduction in AR expression level at 50 to 100 nM by Western blot analysis. The class given is cell-based. The settings on record: dose 50-100 nM. Put shortly: (§3)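 Cells were treated in six-well plates (with or without MG132 where stated), then lysed in RIPA with protease inhibitors. 50 μg protein was run on 10% SDS-PAGE and transferred to PVDF. Membranes were blocked in 5% milk/TBS-T, probed with AR or AR-V7 antibodies overnight at 4 °C, and detected by chemiluminescence. Densitometry was used; n = 3.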
Background: Immunoblotting shows a protein as a band on a membrane.

Data set [5] has the same target. Briefly: Inhibition of HSP27 in human T98G cells assessed as reduction in AR-V7 expression level at 50 to 100 nM in presence of MG132 by Western blot analysis. The settings on record: dose 50-100 nM. In kind it is cell-based. The method in brief:
as §3

Another data set is filed under the species Bos taurus. Briefly: Inhibition of bovine brain tubulin polymerization measured every 1 min for 45 mins in presence of GTP by microplate reader analysis. Conditions: dose 1-1000 nM. The method in brief:
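MAP-rich bovine brain tubulin, 2 mg/mL, in 80 mM PIPES pH 6.9, 2 mM MgCl2, 0.5 mM EGTA, 5% glycerol with a range of concentrations in DMSO at 37 °C. Polymerization was started with GTP (100 mM stock, 1 μL). A340 was read each minute for 45 min; three independent experiments, analysed at end reading.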

The next data set deals with U-87MG ATCC. The data set is described as follows: Downregulation of NKX3.1 mRNA expression in human U87 cells at 25 nM incubated for 12 hrs by qRT-PCR analysis. The class given is functional, cell-based. Put shortly: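 T98G and U87 cells, 2 × 10^5 per well, adhered overnight and were treated at 25 nM for 12 h. RNA was extracted with RiboZol and DNase I-treated. AR, PSA and NKX3.1 were measured by real-time PCR, normalized to 18S by 2−ΔΔCt, three replicates per cDNA.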
(Real-time PCR tracks product formation cycle by cycle.)

The target in data set [6] is Heat shock protein beta-1 (Homo sapiens) (UniProt P04792). The data set is described as follows: Inhibition of HSP27 in human T98G cells assessed as reduction in AR expression level at 100 nM incubated for 12 hrs by immunofluorescence analysis. In kind it is cell-based. Put shortly:
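T98G cells on coverslips, 24 h after seeding, were treated 12 h with 100 nM, DHT 10 nM, or both. Cells were fixed in 4% paraformaldehyde, permeabilized with 0.1% Triton X-100 and blocked with 1% BSA. They were stained 1 h each with AR and HSP27 primary and fluorescent secondary antibodies, with DAPI for nuclei.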

Data set [7] in a line: Toxicity in NCR nude mouse xenografted with human U87 cells assessed as change in body weight at 20 mg/kg, ip administered thrice weekly for 14 days. The class given is organism-based. The settings on record: in vivo, 336 h, time 14 day. Put shortly:
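Male NCRNU nude mice, 5–6 weeks old, were given 5 × 10^6 U87 cells in 100 μL sterile PBS, injected subcutaneously into the left and right flanks. Dosing was 20 mg/kg in PBS, three times weekly for 14 days, with a DMSO vehicle group. Body weight was recorded three times weekly. Results are mean ± SD, n = 4 mice per group.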

In the next data set the test system is Mus musculus. Briefly: In vivo inhibition of HSP27 in human U87 cells xenografted in NCR nude mouse assessed as reduction in AR expression level in tumors at 20 mg/kg, po administered thrice weekly for 14 days by Western blot analysis. Conditions: time 14.0 day. In kind it is functional, organism-based. The method in brief: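 Tumors from U87 flank xenografts in male nude mice dosed at 20 mg/kg IP or orally three times weekly for 14 days. The two tumors of each mouse were pooled and homogenized in RIPA with protease inhibitors and PMSF. AR was then measured by western blot; n = 4.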

The nature of data set [8]: Dissociation constant, pKa of the compound. In kind it is physicochemical.

Heat shock protein beta-1 (Homo sapiens), sequence (P04792 whole entry): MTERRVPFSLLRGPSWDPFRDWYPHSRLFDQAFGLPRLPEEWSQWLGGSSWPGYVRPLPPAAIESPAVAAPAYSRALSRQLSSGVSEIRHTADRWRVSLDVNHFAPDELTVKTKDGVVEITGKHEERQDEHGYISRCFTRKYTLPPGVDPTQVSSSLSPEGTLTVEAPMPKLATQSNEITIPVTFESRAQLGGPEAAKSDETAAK

Regarding `COc1ccc(C(=O)Nc2ccc(NS(C)(=O)=O)c(OCc3cc(OC)ccc3OC)c2)cc1`, the IC50 (as a rule, the concentration that inhibits the measured activity by half) in the data set on T98G is 2.01 nM; in the data set on U-251 it was 4 nM; with U-87 MG it was 4.78 nM. Further, the Activity result in data set [1] and in data set [7] was “Non-Toxic” in each case. Moreover, the inhibition result in [2] and in data set [5] was “inactive” throughout. Besides, the inhibition result (in data set [3]; in data set [4]; in the data set with U-87MG ATCC; in data set [6]; in the data set with Mus musculus) was “Active” throughout. Also, the inhibition result in the data set filed under Bos taurus is “Dose-dependent effect”. The pKa (usually the pH at which an ionisable group is half protonated) in [8] stood at 8.65.
